pEC50: −log10 of the molar value.
Assays:
MT4 [1] = assay: Cytotoxic concentration based on the reduction of viability of mock-infected cells; assay type: functional; settings: Homo sapiens
Outline: (§1)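 Mock-infected MT-4 cells; viable cell number determined by MTT method; CC50 = concentration giving 50% reduction of viability.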

MT4 [2] = assay: Compound was evaluated for the inhibition of HIV-1 induced CPE (HTLV-III B strain ) replication in MT-4 cells; assay type: functional, cell-based; settings: Homo sapiens
Outline: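 HIV-1 strain HTLV-IIIB in MT-4 cells; EC50 = concentration giving 50% inhibition of virus-induced cytopathic effect; viable cells counted by MTT method.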

[3] = Selectivity index is the ratio of CC50 and EC50 in MT-4 cells.; assay type: functional, MT4
Outline: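 MT-4 cells; selectivity index = CC50 (MTT viability of mock-infected cells) divided by EC50 (inhibition of HIV-1-induced cytopathic effect).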

MT4 [4] = assay: Compound was evaluated for the inhibition of HIV-1 induced CPE (HTLV-III B strain ) replication in MT-4 cells.; assay type: functional, cell-based; settings: Homo sapiens
Outline: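 HTLV-IIIB strain of HIV-1 in MT-4 cells; activity read as inhibition of virus-induced cytopathic effect, viable cells counted by MTT method; EC50 is the 50% effective concentration.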

MT4 [5] = assay: Compound was evaluated for the inhibition of HIV-2 induced CPE (LAV-2EHO strain ) replication in MT-4 cells; assay type: functional, cell-based; settings: Homo sapiens
MT4 [6] = assay: Cytotoxic concentration based on the reduction of viability of mock-infected MT-4 cells; assay type: functional; settings: Homo sapiens; outline: as §1
MT4 [7] = assay: Cytotoxic concentration based on the reduction of viability of mock-infected MT-4 cells.; assay type: functional; settings: Homo sapiens; outline: as §1
MT4 [8] = assay: Selectivity index is the ratio of CC50 and EC50 in MT-4 cells; assay type: functional, Homo sapiens
Outline: (§2)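 HIV-1 strain HTLV-IIIB in MT-4 cells. EC50 is 50% inhibition of virus-induced cytopathic effect. CC50 is 50% loss of viability in mock-infected cells. Viable cells were counted by the MTT method. Index = CC50/EC50.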

Homo sapiens [9] = species on record: Homo sapiens; assay: Cytotoxic concentration based on the reduction of viability of mock-infected peripheral blood lymphocytes (PBL).; assay type: functional
Outline: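 Mock-infected peripheral blood lymphocytes; CC50 = concentration giving 50% reduction in viability, viable cells measured by MTT method.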

Homo sapiens [10] = species on record: Homo sapiens; assay: (§3) Selectivity index is the ratio of CC50 and EC50 in peripheral blood lymphocytes (PBL).; assay type: functional
Outline: (§4)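 HIV-1 strain HTLV-IIIB in peripheral blood lymphocytes. EC50 is 50% reduction of p24 antigen in culture supernatant. CC50 is 50% loss of viability in mock-infected cells, with viable cells counted by MTT. Index = CC50/EC50.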

[11] = Selectivity index is the ratio of CC50 and EC50 MT-4 cells.; assay type: functional, MT4; outline: as §2
Homo sapiens [12] = species on record: Homo sapiens; assay: Cytotoxic concentration based on the reduction of viability of mock-infected peripheral blood lymphocytes (PBL); assay type: functional
Outline: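 Mock-infected peripheral blood lymphocytes; viable cell number determined by MTT method; CC50 is the concentration giving 50% reduction of viability.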

[13] = as §3; assay type: functional; outline: as §4
Homo sapiens [14] = species on record: Homo sapiens; assay: Compound was evaluated for the inhibition of HIV-1 (HTLV-III B strain ) replication in peripheral blood lymphocytes (PBL), measured as p24 antigen reduction.

SMILES	CC50 (MT4 [1]) [µM]	pEC50 (MT4 [2])	Selectivity index [3]	other results
CN(C)C(=O)Oc1nsnc1-c1ccccc1Cl	161	6.49	503	–
Cc1nsnc1OC(=O)N(C)C	535	< 3.27	<1	–
CN(C)C(=O)Oc1nsnc1-c1ccccc1	183	4.64	8	–
Oc1nsnc1-c1c(Cl)cccc1Cl	221	–	<1	pEC50 (MT4 [4]): 3.67
CCCN(C)C(=O)Oc1nsnc1-c1c(Cl)cccc1Cl	–	7.89	–	pEC50 (MT4 [5]): < 3.88; CC50 (MT4 [6]): 131 µM; CC50 (MT4 [7]): 131 µM; Selectivity index (MT4 [8]): <1; CC50 (Homo sapiens [9]): 150 µM; Selectivity index (Homo sapiens [10]): 37500; Selectivity index [11]: 10077
CCN(C)C(=O)Oc1nsnc1-c1c(Cl)cccc1Cl	136	7.41	3487	–
CN(C)C(=O)Oc1nsnc1-c1c(Cl)cccc1Cl	145	6.62	604	–
CN(C)C(=O)Oc1cnsn1	560	< 3.25	<1	–
CCCCN(C)C(=O)Oc1nsnc1-c1c(Cl)cccc1Cl	29	7.41	744	–
CCCCCCN(C)C(=O)Oc1nsnc1-c1c(Cl)cccc1Cl	16	7.00	160	–
CC(=O)c1ccc(C)cc1NC(C(N)=O)c1c(Cl)cccc1Cl (centres undefined) [LOVIRIDE]	137	8.22	22833	CC50 (Homo sapiens [12]): 48 µM; Selectivity index [13]: 436; pEC50 (Homo sapiens [14]): 6.96
Cc1ccnc2c1NC(=O)c1cccnc1N2C1CC1 [NEVIRAPINE]	290	7.14	3973	–
Cc1cn([C@H]2C[C@H](N=[N+]=[N-])[C@@H](CO)O2)c(=O)[nH]c1=O [ZIDOVUDINE]	3.2	8.40	–	CC50 (Homo sapiens [12]): 83 µM; Selectivity index [13]: 27667; pEC50 (Homo sapiens [14]): 8.52

Source: ChEMBL document CHEMBL1128389, “Thiadiazole derivatives: highly potent and specific HIV-1 reverse transcriptase inhibitors” (J Med Chem, 1995)
